This note sets out measurements from the EternaBench riboswitch data.

In the data set the test system is MS2 coat protein. Description: apparent Kd, MS2 coat protein; higher = weaker binding; RNA-MaP array; FMN 200 µM where present. The method, boiled down: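 Stalled E. coli RNA polymerase produced the designs on Illumina sequencing-chip clusters. SNAP-549-labelled MS2 coat protein was added from 0.7 or 1.5 nM, doubling to 3 µM, without and then with constant ligand, in 100 mM Tris-HCl pH 7.5, 80 mM KCl, 4 mM MgCl2, BSA, DTT, yeast tRNA and Tween-20. The apparent Kd is the median of filtered per-cluster fits of green signal normalised to red-channel RNA signal and control-cluster median Fmax.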

The mark [1] stands for this setting: designed as: ON switch for flavin mononucleotide, no ligand.
The mark [2] stands for this setting: ligand present: flavin mononucleotide, designed as: ON switch for flavin mononucleotide.
The mark [3] stands for this setting: designed as: OFF switch for flavin mononucleotide, no ligand.
[4] abbreviates: ligand present: flavin mononucleotide, designed as: OFF switch for flavin mononucleotide.

A word on the apparent Kd: it is the concentration giving half-maximal binding under the conditions of the assay. Regarding “UUAUUUAUGCAAGGAUAUCAAUUAUAUACACGUCCUACAUGAGGAUCACCCAUGUUUAGUUUUUUUGAGAAGGUGCAUUGUCGG”, the “apparent Kd” value under setting [1] was found to be 0.0521 µM and the “apparent Kd” value under setting [2] worked out at 0.0445 µM.
For “UGUAUGGACAGAGGAUAUACCGAUAGGAUCUACUAUCGAACAAUUCUCACAUGAGGAUCACCCAUGUAGAAGGCUGUCCAUACU”, the “apparent Kd” value under setting [3] turned out to be 0.016 µM and the “apparent Kd” value under setting [4] turned out to be 0.0295 µM.
As to “CCGGAACAUGAGGAUCACCCAUGUGAGGAUAUCGUACGUUCGUCGAUAGACGAUCGUACGAGAAGGCACGCCGG”, the “apparent Kd” value stood at 0.0182 µM under setting [3] and 0.0173 µM under setting [4].
As to “AGCACGAAAGUGCAACGAUGUAGCAGAAGGACAUGAGGAUCACCCAUGUAACGAGUAACUCGAAUGUAGGAUAUGCUACAUCGA”, the “apparent Kd” value came out at 0.025 µM under setting [3] and 0.157 µM under setting [4].
For the sequence “GUGCCUUGGGAGAAGGUUACUAGCAAAGCUAUUAAAGGAUAUUCAUACCGGAAACGGACAUGAGGAUCACCCAUGUGGCACAAA”, the “apparent Kd” value runs as follows: under setting [1], 1.12 µM; under setting [2], 0.118 µM.
Consider “UAUGACAUGAGGAUCACCCAUGUCAGCGAGAAAUGAGAGUCACAGGAUAUGUUUUCGGCCGGCAGACAGAAGGGUGACCCUCAG”, for which the “apparent Kd” value under setting [1] came to 0.00721 µM and the “apparent Kd” value under setting [2] came to 0.00689 µM.
In the case of “ACCUCACAUGAGGAUCACCCAUGUCAGGAUAUCUGAUGUAGUCGCGUUCCCGACGCUAAGAGAAGGGACGUUGA”, the “apparent Kd” value under setting [3] came out at 0.0404 µM and the “apparent Kd” value under setting [4] was determined as 0.0351 µM.
Taken in the same sequence, the figures for “GCACUGGAUGUAGGAUAUCAGGACGAUAAGUCCUGAGAAGGACAUGAGGAUCACCCAUGUCUAAUAAACCAGUGCUAUAAUAUA” were 0.0144 µM and 0.0189 µM.
As for “UGGUACAUGGGAGGAUAUGGGUUGAUAACAUGAGGAUCACCCAUGUUAAAUAUGCCUAAUGGCAACUAGAAGGCCCAUGUACCU”, the “apparent Kd” value runs as follows: under setting [1], 0.377 µM; under setting [2], 0.0408 µM.
Regarding “GGUUGGCGAGGAUAUACAUGAGGAUCACCCAUGUGGUCCUGUGGCUGGUCUUGACUUUGUAGAAGGCGCGGGUC”, the “apparent Kd” value under setting [3] was found to be 0.0497 µM and the “apparent Kd” value under setting [4] stood at 0.0553 µM.
Taken in the same sequence, the figures for “GGACGGUUCGUCAGGAUAUGCUCUACCUCGGUAGAGCAGAAGGGACAUGAGGAUCACCCAUGUGAGAACUGUUC” were 0.0184 µM and 0.0173 µM.
Take “GCUGUCGCAUGAGGAUAUGGUCAGCUUUGCUGACCAGAAGGCAUGUCAAUAGACAUGAGGAUCACCCAUGUAGUUCGGGCGGCU”: the “apparent Kd” value turned out to be 0.849 µM under setting [1] and 0.0761 µM under setting [2].
Consider “CGGGCGCCGAAGGGCGAAAGCCCACAUGAGGAUCACCCAUGUAGAAGGAGGGAAGAAACCAAAACCUAGGAUAUACAGGCGCCC”, for which the “apparent Kd” value by setting is: under setting [3], 0.0079 µM; under setting [4], 0.0102 µM.
On to “UGAUAGCACAGAGGAUAUGCGUAGUGUUAUCACUACAUGAGGAUCACCCAUGUAGAAGGCUGUGCUAUCUAAGUCGGAAACGAC”, for which the “apparent Kd” value runs as follows: under setting [3], 0.00633 µM; under setting [4], 0.00744 µM.
In the case of “UAGCUCCAUGUGAGGAUAUAGACUCGGACCCGGGAUUAGAAGGUACAUGAGGAUCACCCAUGUAUCCAACUUGU”, the “apparent Kd” value under setting [3] was found to be 0.0153 µM and the “apparent Kd” value under setting [4] is 0.0166 µM.
Consider “CCGACCUUGGCAGGAUAUAGACUCGAAGUUGAUCCCGCCGAUGGAGACAUGAGGAUCACCCAUGUCUAGAAGGGCCAGUCGAAA”, for which the “apparent Kd” value by setting is: under setting [3], 0.0143 µM; under setting [4], 0.0461 µM.
As for “UGUGGGUCAGGAUAUUCUAUUUAUUACAUGAGGAUCACCCAUGUGAAUGGACAAGGGUGUGAAGAAGGGACUUGUG”, the “apparent Kd” value under setting [3] stood at 0.876 µM and the “apparent Kd” value under setting [4] was determined as 0.495 µM.
Consider “AAUAUGUUGCAGAAGGCCAUGUUGUGGUAGUACCUCAUGACAUGAGGAUCACCCAUGUCUGUGUUGGAGGAUAUGCAAUAUAUU”, for which the “apparent Kd” value runs as follows: under setting [3], 0.00724 µM; under setting [4], 0.0123 µM.
Taken in the same sequence, the figures for “GCAGGUUAAGUCAGGAUAUACCUAUGGAUACAUAGGUAGAAGGGACAUGAGGAUCACCCAUGUGCCUCGCCUGC” were 0.0177 µM and 0.0693 µM.
“UUGUUGUAUGUAGGAUAUGCAUAUUAUUAUUAUGCAGAAGGACAUGAGGAUCACCCAUGUAUGUUAUUAUUAUAUGUUAUAUAU”: the “apparent Kd” value reads like this: under setting [3], 0.0276 µM; under setting [4], 0.0356 µM.
